# Compound activity (PubChem)
# Many of the other results were omitted from the sample, so hits are more common in it than they were.
# Avidin fluor – compound fluoresces at 488/530 nm on avidin beads; 220,000 compounds, 0.38% hits; compound fluorescence 488/530 nm, flow cytometry; stronger effect = higher value; fluorescence (KMESF) at 10 µM; in the data active means fluorescence above about 47
# Lmaj promast – reduces viability of Leishmania major promastigotes | resazurin fluorescence viability | AID 1063 | 200,000 compounds, 9% hits | inhibition, % at 10 µM;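 further: promastigotes grown with compound for 44 hours at 28 °C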
# ABCG2 block – blocks JC-1 efflux by human ABCG2 transporter; Q9UNQ0; IgMXP3 cells, flow cytometry; inhibition, % at 6.6 µM; 190,000 compounds, 0.1% hits; AID 1325;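 active means inhibition above 80%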;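 further: 0% = DMSO and 100% = nicardipine control wells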
#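 Times: 10 min at 25 °C | Test system: Two drug-resistant human cell lines, ABCG2 and ABCB1 | Quantity: 3 million cells/mL final, two lines in 1:1 ratio | Signal: Flow cytometry, 530 nm JC-1 signal | Dosing: Compound at 6.6 µM | Controls: Nicardipine and DMSO wells | Reagent: JC-1 as fluorescent efflux pump substrate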
# PKD1 kinase inh – inhibitors of human PKD1 kinase. Q15139. PKD1 kinase fluorescence polarization assay. inhibition, % (no concentration beside the values). 200,000 compounds, 0.056% hits. AID 797
# GSH fluor – compound fluoresces at 488/530 nm on GSH beads; GSH beads flow cytometry, compound fluorescence 488/530 nm; stronger effect = higher value; fluorescence (KMESF) at 10 µM; 190,000 compounds, 0.25% hits; AID 1776; in the data active means fluorescence above about 89;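 further: glutathione beads carrying GST-tagged Bcl family fusion proteins plus one bare bead set; values are compound well signal with DMSO vehicle wells as background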
# ABCB1 inh – blocks JC-1 efflux by human ABCB1 transporter | inhibition, % at 6.6 µM | P08183 | 190,000 compounds, 0.067% hits | CCRF-Adr cells, flow cytometry; in the data active means inhibition above about 40%;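 further: 0% = vehicle and 100% = reference inhibitor; higher value means more JC-1 retained so stronger ABCB1 efflux block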
# * = called active by the depositor; . = not tested or not shown. Unless noted, no stated cut-off is given here; in the data, active means inhibition above about 50%; inactive means the rest.
SMILES,Avidin fluor,Lmaj promast,ABCG2 block,PKD1 kinase inh,GSH fluor,ABCB1 inh
C[n+]1ccccc1COc1ccc(C(C)(C)C)cc1,7,-2,0,-18,11,0
CCOC(=O)Cn1c(=N)n(Cc2ccccc2)c2ccccc21,32,-2,2,3,15,1
COc1cc2c(cc1NC(=O)Nc1ccc(C)cc1)oc1ccccc12,35,98*,-1,6,17,-1
CCC(C)(C)NC(=O)C(c1ccc(OC)cc1)N(Cc1cccs1)C(=O)CCC(=O)Nc1cc(C)on1 (centres undefined),4,97*,3,-6,18,3
CCOc1cccc(N(C(=O)C2COc3ccccc3O2)C(C(=O)NC2CCCCC2)c2ccc(O)cc2)c1 (centres undefined),14,82*,-5,-4,9,0
O=C(CN1CCCC1)Nc1ccc2c(c1)CCC2,10,-1,4,-1,11,0
COC(=O)c1cc(=O)cc(C(=O)OC)o1,5,-5,-1,0,35,0
O=C(O)c1cc(-c2ccco2)nc2ccccc12,2,-7,0,-16,18,0
CCCn1c2c(c(=N)c3c1CCC3)CCCC2,3,100*,-1,-1,5,0
Cc1noc(C)c1S(=O)(=O)Nc1ccc(C(=O)N2CCC(C)CC2)cc1,11,3,-1,5,9,0
COc1ccc(-c2cc(C(F)(F)F)n3ncc(C(=O)N4CCCCC4c4cccnc4)c3n2)cc1 (centres undefined),15,98*,9,2,8,8
c1ccc(C2c3c(ccc4ccccc34)Oc3ncn4nc(-c5ccco5)nc4c32)cc1 (centres undefined),17,47,3,-9,17,1
CC1(C)Cc2c(C#N)c(N3CCN(C(=O)c4ccco4)CC3)nc(Cc3ccccc3)c2CO1,10,90*,-6,-4,15,0
Cc1occc1C(=O)NN=C1C2CC3CC(C2)CC1C3,8,-2,0,-2,105*,0
Cc1ccc(OCC(=O)N2CCCCCC2)c(C)c1,8,2,3,-4,20,1
CCn1c(NC(=O)c2cccs2)c(-c2cccs2)c(=O)c2ccccc21,7,-2,0,-3,24,0
CN1c2ccccc2C(C)(C)C12C=Cc1cc(O)ccc1O2 (centres undefined),7,99*,0,-3,4,0
CN(c1cccc(NC(=O)CN(c2ccc(Cl)c(Cl)c2)S(=O)(=O)c2ccccc2)c1)S(C)(=O)=O,4,18,-5,-5,9,-1
COc1ccc(/C=N/n2cc(-c3ccc(OC)cc3)nc2N)cc1,7,93*,0,-2,9,0
CCOC(=O)C1=C(N)N(c2ccccc2)C2=C(C(=O)CCC2)C1c1cccnc1 (centres undefined),4,72*,-2,-3,7,1
CCOC(=O)C(NC(=O)CC)(Nc1ccccc1)C(F)(F)F (centres undefined),5,-5,10,-7,25,1
COc1cc(OC)c(NS(=O)(=O)c2coc(C(N)=O)c2)cc1Cl,3,2,0,-3,16,0
Cc1cccc(C)c1OC(=O)CCN1C(=O)C2C3C=CC(C4CC34)C2C1=O (centres undefined),9,10,6,3,17,5
O=C(/C=C/c1ccnc2ccccc12)c1cccs1,8,100*,7,-4,15,1
CCOc1ccc(N(C(=O)c2ccccc2Cl)C2=NC(C)(C)CS2)cc1,11,62*,3,-1,25,1
SMILES,Avidin fluor,Lmaj promast,ABCG2 block,PKD1 kinase inh,GSH fluor,ABCB1 inh
Cc1ccc(C)c(-n2c3nc(=O)[nH]c(=O)c-3cc3cc([N+](=O)[O-])ccc32)c1,9,97*,3,0,8,0
O=S(=O)(c1ccc(Cl)cc1)N1CCC2(CC1)CO2,9,0,2,-9,17,1
CCCCCCC(=O)N=Nc1c(O)[nH]c2ccc([N+](=O)[O-])cc12,6,78*,26,-11,4,0
O=C(NCc1ccco1)c1ccc(S(=O)(=O)N2CCCc3ccccc32)cc1,0,64*,8,-10,43,1
CN(C)c1ccc(N/C=C/C(=O)c2ccccc2)cc1,11,100*,0,-15,23,0
O=C(Nc1ccccc1)N(CCCN1CCOCC1)Cc1cc2cc3c(cc2[nH]c1=O)OCCO3,34,11,2,-14,22,-1
O=C(N/N=C1\CCCc2ccccc21)c1ccc([N+](=O)[O-])cc1Cl,33,94*,0,3,12,0
COCCNC(=O)CSc1nc2nn(-c3ccccc3)c(=O)c-2c2n1CCCCC2,7,-1,10,-7,25,1
Clc1cccc(Oc2ncc(CN3CCOCC3)s2)c1,24,62*,2,-4,13,0
COc1ccc2c(c1)-c1nc(/N=C/c3cccc(OC)c3O)sc1CC2,7,61*,10,-5,21,0
O=C(CCC1CCCC1)N1CCN(C(=O)C2CC2)CC1,20,-3,3,7,13,1
COc1ccccc1OCC(=O)Nc1ccc(O)cc1C(=O)O,11,-9,1,-1,8,0
CN(CCOCCOc1ccc(Cl)cc1Br)Cc1ccccc1,7,87*,-1,3,20,-1
CC(C(=O)O)n1nc2ccccc2n1 (centres undefined),12,-2,2,-6,9,0
Nn1c(SCc2cn3ccccc3n2)nnc1-c1ccncc1,9,-3,9,2,16,1
CN(Cc1ccc(F)cc1)C(=O)c1ccc2c(c1)NC(=O)CS2,65*,-8,2,-2,24,0
COc1ccc(C(=O)c2c[nH]c(C(=O)N=CN(C)C)c2)cc1,8,3,-2,-2,13,-1
O=C1c2cccc3c([N+](=O)[O-])ccc(c23)C(=O)N1CCc1ccccn1,8,.,.,.,.,.
O=C(c1ccccc1)c1ccc(C(=O)N2CCN(c3ccc(F)cc3)CC2)o1,20,2,16,15,15,2
CC(C)c1ccc(NC(=O)CSc2nc3c(c(=O)[nH]2)CCC3)cc1,9,-7,4,-4,17,1
CCN1C=C(Cc2cccs2)C2=C(C1)C(c1cccs1)C(C#N)=C(N)O2 (centres undefined),13,55*,2,-6,10,1
O=C(N/N=C/c1ccc[nH]1)c1cc(-c2ccc(Cl)cc2)nc2ccccc12,11,90*,22,5,11,1
COc1ccc(OCC(=O)NNC(=O)C(=O)N2CCCC2)cc1,6,-5,12,-5,11,0
O=C(Cn1cc2c(n1)CCCCC2)NC1CCN(Cc2ccccc2)CC1,8,83*,1,-10,23,0
